Bioassay records deposited in PubChem BioAssay by several laboratories.
Rad51 HR inh: Rad51 (human) homologous recombination inhibition; hRad51 DNA strand exchange, fluorescence dequenching; Q06609; AID 1385; inhibition, % at 10 µM; 200,000 compounds, 0.085% hits;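 active = inhibition above 40% at the single screening dose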
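System: human Rad51 nucleoprotein filaments preassembled on unlabelled ssDNA. Reagent: labelled 47-mer dsDNA for strand exchange. Schedule: 30-min compound preincubation and 15-min exchange, both room temperature. Measured by: FRET fluorescence dequenching, excitation 485 nm, emission 520 nm. Read-out: Fluorescence-based percent inhibition, control- and blank-normalised. Benchmarks: plate controls and plate blanks.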
NF-kB expr up: NF-kB expression increase, human neuronal cells. NF-kB reporter expression; active compounds read high. fold change at 12.5 µM. 190,000 compounds, 1.6% hits. AID 1239; in the data active = fold change above about 3.3
APP 5'UTR act: APP 5'UTR luciferase reporter activation; SH-SY5Y APP 5'UTR luciferase reporter, luminescence; zero percent = DMSO vehicle wells; activation, % at 2 µM; 190,000 compounds, 1% hits; AID 1276;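 active = activation above a set limit, based on mean plus 3 SD of controls, cut at about 140% in these data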
FLuc inh counter: inhibits firefly luciferase, flagging false hits in luciferase inhibition screens; P08659; ATPLite firefly luciferase biochemical luminescence, 10 min; inhibition, % at 10 µM; 200,000 compounds, 1.5% hits; AID 1006;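 active = inhibition above about 50% when tested at 10 µM, limit read from the data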
Target sequence (P08659 whole entry, looked up): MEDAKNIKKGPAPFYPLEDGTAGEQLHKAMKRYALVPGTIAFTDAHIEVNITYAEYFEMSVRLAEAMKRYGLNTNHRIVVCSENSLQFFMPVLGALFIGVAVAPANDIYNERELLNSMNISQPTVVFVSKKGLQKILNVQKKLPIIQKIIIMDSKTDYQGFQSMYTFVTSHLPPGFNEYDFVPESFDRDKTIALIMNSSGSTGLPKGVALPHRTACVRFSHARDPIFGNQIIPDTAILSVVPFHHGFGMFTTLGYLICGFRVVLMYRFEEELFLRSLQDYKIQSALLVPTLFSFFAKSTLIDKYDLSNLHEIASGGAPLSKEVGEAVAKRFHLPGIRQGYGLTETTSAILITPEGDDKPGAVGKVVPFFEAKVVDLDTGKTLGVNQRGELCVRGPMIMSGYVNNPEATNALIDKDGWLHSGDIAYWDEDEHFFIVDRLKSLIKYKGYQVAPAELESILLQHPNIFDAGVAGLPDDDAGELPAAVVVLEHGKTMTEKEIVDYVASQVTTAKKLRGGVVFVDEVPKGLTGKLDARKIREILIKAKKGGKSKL
STAT1 activator: increases IFN-gamma driven STAT1 reporter signal; NIH 3T3 STAT1-luciferase reporter, luminescence; 100% = IFN-gamma alone, no compound; activation (% of control), % at 5.5 µM; 200,000 compounds, 2.6% hits;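 active = activation above the screen-wide mean activation plus 3 SD, cut at about 130% in these data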
FLuc act counter: firefly luciferase counter-screen for stimulation assays. activation factor at 10 µM. P08659. ATPlite luciferase biochemical, luminescence, 10 min; 0 = ATP-free wells, 1 = DMSO control. 200,000 tested, under 10 active;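 active = luciferase activation factor, scaled between plate controls, of at least 2 with compound at 10 µM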
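Material: Luciferase/luciferin reagent mix; Doses: test compounds dosed from 2 mM stocks in 100% DMSO; Schedule: 10 min incubation after luciferase reagent addition, room temperature; Measured by: luminescence from luciferase reaction; Read-out: luminescence gain marking luciferase activators.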
Of the large screens only hits and unclear results are named; the others gave an inactive call. Sampled rows, rich in hits. Any-hit rate of the full collection: about 3.9%.

CCOc1ccc(OCc2cccc(C(=O)N3CCOCC3)c2)cc1	NF-kB expr up 3.4, FLuc inh counter 72 (no result: Rad51 HR inh)
O=C(Cc1ccc(F)cc1)N/N=C/c1ccccn1	none (no result: Rad51 HR inh)
COC(=O)Cc1c(C)c2ccc(OCC(C)=O)c(C)c2oc1=O	STAT1 activator 129.7
CCCCCc1nc2c(c(=O)c3ccccc3n2C)c(=O)n1Cc1ccc(OC)cc1	none (no result: NF-kB expr up, APP 5'UTR act, FLuc inh counter, STAT1 activator, FLuc act counter)
Cc1nccc(-c2cc(-c3ccc(Cl)cc3Cl)no2)n1	none (no result: NF-kB expr up, APP 5'UTR act, FLuc inh counter, STAT1 activator, FLuc act counter)
Cc1cccc(NC(=O)Nc2ccc3c(c2)N(C)C(=O)CS3)n1	none
CC(=O)c1sc(Nc2nc3ccc(F)cc3s2)nc1C	STAT1 activator 135.4
COC(=O)Cc1c(OC)ccn(CCc2c[nH]c3ccccc23)c1=O	STAT1 activator 136
O=C(Nc1cccc(F)c1)c1c(F)c(F)c(F)c(F)c1F	none (no result: APP 5'UTR act)
Cn1c(-c2ccccc2)cnc1SCc1nc2ccccc2c(=O)[nH]1	APP 5'UTR act 142.2, FLuc inh counter 60.8, STAT1 activator 134.3
CN1C(=O)C(O)(CC(=O)c2cccnc2)c2ccccc21 (centres undefined)	none
CC(C)n1c(/C=C/c2ccccc2)nc2ccccc21	FLuc inh counter 70.5
Cc1ccc(C(C(=O)Nc2ccc3c(c2)OCO3)N(C)C(=O)Cc2c[nH]c3ccccc23)cc1 (centres undefined)	none
COc1ccc(NC(=S)Nc2ccccn2)cc1	none (no result: NF-kB expr up, APP 5'UTR act, FLuc inh counter, STAT1 activator, FLuc act counter)
COc1ccc(N2C(=O)c3ccccc3NC23CCCCC3)cc1	STAT1 activator 134.7 (no result: Rad51 HR inh)
Cc1ccc(NC(=O)c2ccc([N+](=O)[O-])o2)c(C)c1	none
Cc1ccc(-n2nc3ccc(NC(=O)C(C)C)cc3n2)cc1	APP 5'UTR act 194, STAT1 activator 135
COc1ccc(/C=C/c2nc(-c3ccccc3O)n[nH]2)cc1	NF-kB expr up 7.6, APP 5'UTR act 170
Cc1cccc2c1-c1sc(C(=O)Nc3cccc([N+](=O)[O-])c3C)cc1CO2	none (no result: Rad51 HR inh)
CN(C)C=Nc1ccc(Cl)c(Cl)c1	none (no result: NF-kB expr up, APP 5'UTR act, FLuc inh counter, STAT1 activator, FLuc act counter)
COc1ccc(Cl)cc1N(CC(=O)NC1CC1)S(=O)(=O)c1ccc(C)c([N+](=O)[O-])c1	none
COC(=O)c1[nH]c(=O)c2ccccc2c1OCc1ccccc1	NF-kB expr up 3.75
O=c1/c(=C\c2ccc(F)cc2)sc2n1CCCN=2	APP 5'UTR act 170, STAT1 activator 149
O=C1CCC(=O)N1c1ccc(-c2nc3ccccc3s2)cc1	FLuc inh counter 88
O=C(O)COn1c(-c2ccccc2)nc2ccc([N+](=O)[O-])cc21	STAT1 activator 143.0
O=C(/C=C/c1ccco1)Nc1cccc(NC(=O)/C=C/c2ccco2)n1	FLuc inh counter 52.5
COC(=O)c1c(C)cc(O)c(C=O)c1O	none (no result: NF-kB expr up, APP 5'UTR act, FLuc inh counter, STAT1 activator, FLuc act counter)
O=C(Nc1ccccc1Cl)c1ccc(Cl)cc1Cl	none (no result: Rad51 HR inh)
CN(C)/C=N/C(=S)Nc1ccc(Cl)cc1Cl	STAT1 activator 132
CCCCSc1ccc2nc(-c3ccc(C#N)cc3)cn2c1	STAT1 activator 130.9
Cc1ccc(/C(CSc2nccn2-c2ncc(C(F)(F)F)cc2Cl)=N\O)cc1	none
Cc1cnc(NC(=O)c2cncc(Br)c2)s1	NF-kB expr up 4, APP 5'UTR act 181, STAT1 activator 136
Cc1cccc(OCCN2C(=O)c3ccccc3C2=O)c1	STAT1 activator 140.2
CC(C)CN(C(=O)c1ccco1)c1nc2ccccc2s1	none
Cc1ccc(NC(=O)CCCc2ccccc2)nc1	STAT1 activator 138
CCCNC(=S)Nc1c(C)n(C)n(-c2ccccc2)c1=O	none (no result: Rad51 HR inh, NF-kB expr up)
COc1ccc(C(=O)C(OC(=O)c2ccccc2Cl)c2ccccc2)cc1 (centres undefined)	STAT1 activator 140
Cc1cc(Br)c(NC(=O)c2ccccc2[N+](=O)[O-])cc1C	none
O=c1c2ccccc2nc(N/N=C/c2c(O)ccc3ccccc23)n1O	FLuc inh counter 88 (no result: Rad51 HR inh)
CC(=O)/C(=N/Nc1ccc(C)cc1)Sc1nnc(CCc2ccccc2)n1-c1ccccc1	NF-kB expr up 4.39
O=c1[nH]c(N/N=C/c2cc3c(cc2[N+](=O)[O-])OCO3)nc2ccccc12	none (no result: NF-kB expr up, APP 5'UTR act, FLuc inh counter, STAT1 activator, FLuc act counter)
Cn1c(=O)c(N=O)c(N)n(Cc2ccccc2)c1=S	none (no result: NF-kB expr up, APP 5'UTR act, FLuc inh counter, STAT1 activator, FLuc act counter)
O=C(/C=C/c1ccccc1)NCCC1=CCCCC1	STAT1 activator 148
Cc1ccc(-c2nc3cccnc3s2)cc1NS(C)(=O)=O	STAT1 activator 139.4
COc1cc([N+](=O)[O-])ccc1N/C=C/C(=O)c1cccs1	NF-kB expr up 4.34, APP 5'UTR act 136.2, FLuc inh counter 93.4
CC(=O)c1cnc2cc(-c3ccc(C)cc3)nn2c1C	NF-kB expr up 6.6, STAT1 activator 137
N/C(=N\OC(=O)c1cc(Br)ccc1Cl)c1ccccn1	NF-kB expr up 6, APP 5'UTR act 180, FLuc inh counter 52
Cc1cc(/C=N/O)c(C)n1-c1ccc(Br)cc1	none
COc1ccc(CC(=O)NNC(=O)c2nn(Cc3ccccc3)c(=O)c3ccccc23)cc1OC	none (no result: NF-kB expr up, APP 5'UTR act, FLuc inh counter, STAT1 activator, FLuc act counter)
c1ccc(-c2cn3c4c(sc3n2)CCCC4)cc1	FLuc inh counter 94.9 (no result: Rad51 HR inh)
COc1cccc2sc(Nc3nnc(-c4ccc(F)cc4)o3)nc12	none
Cc1cccc(OCCCn2c(=O)sc3ccccc32)c1	none
COc1ccc(/C=N/Nc2nnc(-c3ncc[nH]3)c3ccccc23)cc1	FLuc inh counter 72, STAT1 activator 142
Brc1cccc(OCCSc2ncccn2)c1	none
COC(C[C@@H](O)[C@@H](C)[C@H](O)COCc1ccccc1)OC	none (no result: NF-kB expr up, APP 5'UTR act, FLuc inh counter, STAT1 activator, FLuc act counter)
CC(=Nc1ccccc1O)c1sc2ccccc2c1O	none (no result: NF-kB expr up, APP 5'UTR act, FLuc inh counter, STAT1 activator, FLuc act counter)
Cc1ccc2nc3sc(C(=O)Nc4ccc(N5CCOCC5)cc4)c(N)c3cc2c1	none (no result: Rad51 HR inh)
COc1ccccc1NC(=O)c1ccc(-c2ccc(Br)cc2)o1	none (no result: Rad51 HR inh)
Cc1nc2ccccc2c(=O)n1/N=C/c1c(O)ccc2ccccc12	none
O=C(CP(=O)(c1ccccc1)c1ccccc1)Nc1nc2ccc(Cl)cc2s1	none (no result: NF-kB expr up, APP 5'UTR act, FLuc inh counter, STAT1 activator, FLuc act counter)
COc1ccccc1C(=O)Nc1nc(-c2cccs2)c(NC(C)=O)s1	FLuc inh counter 50
O=C(c1cccc(OCc2ccccc2)c1)N1CCOCC1	none
O=C(CSc1ccc2c(c1)OCCO2)Nc1ccc(N2CCOCC2)cc1	none
O=C(O)CCc1nn2c3ccccc3nc2n(Cc2ccccc2)c1=O	none
Fc1cccc(/C=N/Nc2ncnc3nc[nH]c23)c1	STAT1 activator 138 (no result: Rad51 HR inh)
Brc1ccc(-c2cn3ccccc3n2)cc1	none (no result: NF-kB expr up, APP 5'UTR act, FLuc inh counter, STAT1 activator, FLuc act counter)
C#CCNC(=O)C1=C[C@H](C)C[C@H](OCc2ccc(CO)cc2)O1	none (no result: NF-kB expr up, APP 5'UTR act, FLuc inh counter, STAT1 activator, FLuc act counter)
CSc1nc2ccc(NC(=O)c3ccc(F)c(F)c3)cc2s1	STAT1 activator 140.0
O=C(/C=C/c1ccc(F)cc1)NCCC1=CCCCC1	none
Cc1ccc2c(c1)sc(=NC(=O)C1CC1)n2C	none (no result: NF-kB expr up, APP 5'UTR act, FLuc inh counter, STAT1 activator, FLuc act counter)
CCc1ccc2oc(-c3ccc(OC)cc3)cc(=Nc3cccc(C(=O)O)c3)c2c1	NF-kB expr up 7.19, APP 5'UTR act 203.9, FLuc inh counter 51.3
